Values after ≈ are worked out from the molar mass of the structure shown. Active and inactive are the calls of the source. The calls are words filed in the database; no cut-off is given here.
What was measured:
Proteus mirabilis [1] = test: Minimum inhibitory dilution of medicated rat urine tested in vitro for antibacterial activity against Proteus mirabilis; Less than 1:2; type: functional
Proteus mirabilis [2] = test: In vitro minimum inhibitory concentration against Proteus mirabilis; type: functional; details: Proteus mirabilis; read-out: MIC
Outline: (§1)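 Compounds were dissolved in water, or in water with the minimum DMSO needed to keep them in solution, and tested by an established dilution method. A ">" prefix means the DMSO solvent blank was inhibitory at that level.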

Staphylococcus aureus [3] = test: In vitro minimum inhibitory concentration against Staphylococcus aureus; type: functional; details: Staphylococcus aureus; read-out: MIC; outline: as §1
Staphylococcus aureus [4] = test: Minimum inhibitory dilution of medicated rat urine tested in vitro for antibacterial activity against Staphylococcus aureus; Less than 1:2; type: functional
Mus musculus [5] = test: Antitubercular activity (100 mg/kg) in the 31-day murine mice model; NA=Not active; type: functional, organism-based
Outline: (§2)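 Female Swiss mice (14–16 g), 10 per treated group and 20 infected controls, were infected i.v. with 0.1 mL of a 2 mg/mL M. tuberculosis H37Rv suspension. Oral dosing was in 0.5 mL 1.0% gum tragacanth, starting day 3 post-infection, twice daily, 5 days/week for 4 weeks. Percent survival was recorded at day 31; active meant survival consistently >80%.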

Mus musculus [6] = test: Antitubercular activity (12.5 mg/kg) in the 31-day murine mice model; NA=Not active; type: functional, organism-based; outline: as §2
Mus musculus [7] = test: Antitubercular activity (25 mg/kg) in the 31-day murine mice model; NA=Not active; type: functional, organism-based; outline: as §2
Mus musculus [8] = test: Antitubercular activity (3.1 mg/kg) in the 31-day murine mice model; NA=Not active; type: functional, organism-based; outline: as §2
Mus musculus [9] = test: Antitubercular activity (50 mg/kg) in the 31-day murine mice model; NA=Not active; type: functional, organism-based; outline: as §2
Mus musculus [10] = test: Antitubercular activity (6.25 mg/kg) in the 31-day murine mice model; NA=Not active; type: functional, organism-based; outline: as §2
Staphylococcus aureus [11] = test: Minimum inhibitory dilution of medicated rat urine tested in vitro for antibacterial activity against Staphylococcus aureus; Equal to 1:4; type: functional
Mus musculus [12] = test: Antitubercular activity (100 mg/kg) in the 31-day murine model; type: functional; outline: as §2
Mus musculus [13] = test: Antitubercular activity (12.5 mg/kg) in the 31-day murine model; type: functional; outline: as §2
Mus musculus [14] = test: Antitubercular activity (25 mg/kg) in the 31-day murine model; type: functional; outline: as §2
Mus musculus [15] = test: Antitubercular activity (50 mg/kg) in the 31-day murine model; type: functional; outline: as §2
Mus musculus [16] = test: Antitubercular activity (100 mg/kg) in the 31-day murine mice model; type: functional; outline: as §2
Mus musculus [17] = test: Antitubercular activity (12.5 mg/kg) in the 31-day murine mice model; type: functional; outline: as §2
Mus musculus [18] = test: Antitubercular activity (25 mg/kg) in the 31-day murine mice model; type: functional; outline: as §2
Mus musculus [19] = test: Antitubercular activity (3.1 mg/kg) in the 31-day murine mice model; type: functional; outline: as §2
Mus musculus [20] = test: Antitubercular activity (50 mg/kg) in the 31-day murine mice model; type: functional; outline: as §2
Mus musculus [21] = test: Antitubercular activity (6.25 mg/kg) in the 31-day murine mice model; type: functional; outline: as §2
Proteus mirabilis [22] = test: Minimum inhibitory dilution of medicated rat urine tested in vitro for antibacterial activity against Proteus mirabilis; Equal to 1:16; type: functional
Staphylococcus aureus [23] = test: Minimum inhibitory dilution of medicated rat urine tested in vitro for antibacterial activity against Staphylococcus aureus; Equal to 1:16; type: functional
Staphylococcus aureus [24] = test: Minimum inhibitory dilution of medicated rat urine tested in vitro for antibacterial activity against Staphylococcus aureus; Equal to 1:32; type: functional
Staphylococcus aureus [25] = test: Minimum inhibitory dilution of medicated rat urine tested in vitro for antibacterial activity against Staphylococcus aureus; Equal to 1:2; type: functional
Proteus mirabilis [26] = test: Minimum inhibitory dilution of medicated rat urine tested in vitro for antibacterial activity against Proteus mirabilis; Equal to 1:4; type: functional
Proteus mirabilis [27] = test: Minimum inhibitory dilution of medicated rat urine tested in vitro for antibacterial activity against Proteus mirabilis; Equal to 1:192; type: functional
Staphylococcus aureus [28] = test: Minimum inhibitory dilution of medicated rat urine tested in vitro for antibacterial activity against Staphylococcus aureus; Equal to 1:128; type: functional
Proteus mirabilis [29] = test: Minimum inhibitory dilution of medicated rat urine tested in vitro for antibacterial activity against Proteus mirabilis; Equal to 1:8; type: functional
Proteus mirabilis [30] = test: Minimum inhibitory dilution of medicated rat urine tested in vitro for antibacterial activity against Proteus mirabilis; Equals to 1:16; type: functional
Staphylococcus aureus [31] = test: Minimum inhibitory dilution of medicated rat urine tested in vitro for antibacterial activity against Staphylococcus aureus; Equal to 1:64; type: functional

Structure (SMILES) | MID (Proteus mirabilis [1]) | MIC (Proteus mirabilis [2]) [µg/mL] | MIC (Staphylococcus aureus [3]) [µg/mL] | MID (Staphylococcus aureus [4]) | also measured
Oc1ccccc1Nn1cccc1 | <0.5 | 15.6 (≈ 89.6 µM) | ≤ 7.8 | <0.5 | 
Cc1ccc(C(=O)Oc2ccc(Nn3cccc3)cc2)cc1 | < 0.5 | > 250 | > 250 |  | Survival (Mus musculus [5]): inactive; Survival (Mus musculus [6]): inactive; Survival (Mus musculus [7]): inactive; Survival (Mus musculus [8]): inactive; Survival (Mus musculus [9]): inactive; Survival (Mus musculus [10]): inactive; MID (Staphylococcus aureus [11]): 0.25
CC1=CC(=Nn2cccc2)C=C(C)C1=O | <0.5 | > 125 | 31.3 (≈ 156 µM) |  | MID (Staphylococcus aureus [11]): 0.25
c1ccc(Nc2ccc(Nn3cccc3)cc2)cc1 | <0.5 | > 250 | 31.3 (≈ 126 µM) | <0.5 | 
Oc1cccc(Nn2cccc2)c1 | <0.5 | 500 (≈ 2870 µM) | 62.5 (≈ 359 µM) | <0.5 | 
CC[C@@H](CO)NCCN[C@@H](CC)CO [ETHAMBUTOL] |  |  |  |  | Survival (Mus musculus [12]): 100%; Survival (Mus musculus [13]): 0%; Survival (Mus musculus [14]): 30%; Survival (Mus musculus [15]): 90%
C1=CC(=Nn2cccc2)C=CC1=Nn1cccc1 |  | > 62.5 | > 125 |  | Survival (Mus musculus [16]): 100%; Survival (Mus musculus [17]): 100%; Survival (Mus musculus [18]): 100%; Survival (Mus musculus [19]): 10%; Survival (Mus musculus [20]): 100%; Survival (Mus musculus [21]): 80%; MID (Proteus mirabilis [22]): 0.0625; MID (Staphylococcus aureus [23]): 0.0625
O=C1CN(/N=C/c2ccc([N+](=O)[O-])o2)C(=O)N1 [NITROFURANTOIN] |  | > 62.5 | 15.6 (≈ 65.5 µM) |  | MID (Staphylococcus aureus [24]): 0.03125
Cc1ccc(C(=O)Oc2ccc(N(C(=O)c3ccc(C)cc3)n3cccc3)cc2)cc1 | <0.5 | > 62.5 | 125 (≈ 305 µM) | <0.5 | Survival (Mus musculus [5]): inactive; Survival (Mus musculus [6]): inactive; Survival (Mus musculus [7]): inactive; Survival (Mus musculus [8]): inactive; Survival (Mus musculus [9]): inactive; Survival (Mus musculus [10]): inactive
C1=CC(=Nn2cccc2)C=CC1=Nc1ccccc1 | <0.5 | > 62.5 | > 62.5 | <0.5 | 
CC(C)(C)C1=CC(=Nn2cccc2)C=C(C(C)(C)C)C1=O | <0.5 | > 62.5 | > 62.5 | <0.5 | 
Cc1ccc(C)n1N=C1C=CC(=O)C=C1 | <0.5 | 62.5 (≈ 312 µM) | ≤ 7.8 |  | MID (Staphylococcus aureus [25]): 0.5
NC1=CC(=O)C=C/C1=N/n1cccc1 |  | 125 (≈ 668 µM) | 15.6 (≈ 83.3 µM) |  | MID (Proteus mirabilis [26]): 0.25; MID (Staphylococcus aureus [25]): 0.5
c1ccc(Nn2cccc2)cc1 |  | > 125 | 250 (≈ 1580 µM) |  | MID (Proteus mirabilis [27]): 0.005208; MID (Staphylococcus aureus [28]): 0.00781
Oc1ccc(Nn2cccc2)c2ccccc12 | < 0.5 | 62.5 (≈ 279 µM) | ≤ 7.8 |  | MID (Staphylococcus aureus [11]): 0.25
O=C1C=CC(=Nn2cccc2)C=C1 |  | 62.5 (≈ 363 µM) | ≤ 7.8 |  | Survival (Mus musculus [17]): 100%; Survival (Mus musculus [18]): 100%; Survival (Mus musculus [19]): 0%; Survival (Mus musculus [20]): 100%; Survival (Mus musculus [21]): 100%; MID (Proteus mirabilis [26]): 0.25; MID (Staphylococcus aureus [24]): 0.03125
O=C(O)c1cccn1Nc1ccc(O)cc1 |  | 500 (≈ 2290 µM) | 500 (≈ 2290 µM) |  | MID (Proteus mirabilis [29]): 0.125; MID (Staphylococcus aureus [23]): 0.0625
Oc1ccc(Nn2cccc2)cc1 |  | 31.3 (≈ 180 µM) | ≤ 7.8 |  | Survival (Mus musculus [17]): 100%; Survival (Mus musculus [19]): 0%; Survival (Mus musculus [21]): 100%; MID (Proteus mirabilis [30]): 0.0625; MID (Staphylococcus aureus [31]): 0.01562
